Measurements as given in ChEMBL document CHEMBL1268917, “Synthesis and biological evaluation of radio-iodinated benzimidazoles as SPECT imaging agents for NR2B subtype of NMDA receptor” (Bioorg Med Chem, 2010).

Key:
Heart [1] = assay: Biodistribution in ddY mouse heart assessed per gram of tissue at 14.8 kBq, iv after 180 mins; format: ADME, organism-based; conditions: in vivo, 3 h
Outline: (§1)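 Killed at set times after injection; organs and blood removed, weighed, gamma counted. Data as % injected dose per gram tissue, mean SD, n = 5–6.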

Heart [2] = assay: Biodistribution in ddY mouse heart assessed per gram of tissue at 14.8 kBq, iv after 0.5 mins; format: ADME, organism-based; conditions: in vivo; outline: as §1
Lung [3] = assay: Biodistribution in ddY mouse lung assessed per gram of tissue at 14.8 kBq, iv after 360 mins; format: ADME, organism-based; conditions: in vivo, 6 h
Outline: (§2)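 Radioiodinated tracer (14.8 kBq) injected via tail vein into male ddY mice (6 weeks, 30–35 g). Organs removed at set times after injection, weighed and gamma-counted; uptake expressed as % injected dose per gram tissue, mean ± SD, n = 5–6.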

Liver [4] = assay: Biodistribution in ddY mouse liver assessed per gram of tissue at 14.8 kBq, iv after 180 mins; format: ADME, organism-based; conditions: in vivo, 3 h; outline: as §1
Heart [5] = assay: Biodistribution in ddY mouse heart assessed per gram of tissue at 14.8 kBq, iv after 30 mins; format: ADME, organism-based; conditions: in vivo, 0.5 h; outline: as §1
Liver [6] = assay: Biodistribution in ddY mouse liver assessed per gram of tissue at 148 kBq, iv after 180 mins in presence of 50 mg/kg, iv of cyclosporin A administered 30 mins before compound challenge (reference value: 16.20 +/- 1.34 %); format: ADME, organism-based; design: dose 50 mg/kg, route intravenous; conditions: in vivo, 3 h
Spleen [7] = assay: Biodistribution in ddY mouse spleen assessed per gram of tissue at 14.8 kBq, iv after 180 mins; format: ADME, organism-based; conditions: in vivo, 3 h; outline: as §2
Liver [8] = assay: Biodistribution in ddY mouse liver assessed per gram of tissue at 14.8 kBq, iv after 60 mins; format: ADME, organism-based; conditions: in vivo, 1 h; outline: as §2
Lung [9] = assay: Biodistribution in ddY mouse lung assessed per gram of tissue at 14.8 kBq, iv after 180 mins; format: ADME, organism-based; conditions: in vivo, 3 h; outline: as §2
Brain [10] = assay: Biodistribution in ddY mouse brain assessed per gram of tissue at 14.8 kBq, iv after 30 mins; format: ADME, organism-based; conditions: in vivo, 0.5 h; outline: as §1
Stomach [11] = assay: Biodistribution in ddY mouse stomach assessed per gram of tissue at 14.8 kBq, iv after 180 mins; format: ADME, organism-based; conditions: in vivo, 3 h; outline: as §2
Stomach [12] = assay: Biodistribution in ddY mouse stomach assessed per gram of tissue at 14.8 kBq, iv after 30 mins; format: ADME, organism-based; conditions: in vivo, 0.5 h; outline: as §2
Kidney [13] = assay: Biodistribution in ddY mouse kidney assessed per gram of tissue at 14.8 kBq, iv after 180 mins; format: ADME, organism-based; conditions: in vivo, 3 h; outline: as §1
Blood [14] = assay: Biodistribution in ddY mouse blood assessed per gram of tissue at 148 kBq, iv after 180 mins in presence of 50 mg/kg, iv of cyclosporin A administered 30 mins before compound challenge (reference value: 0.78 +/- 0.27 %); format: ADME, organism-based; design: dose 50 mg/kg, route intravenous; conditions: in vivo, 3 h
Brain [15] = assay: Biodistribution in ddY mouse brain assessed per gram of tissue at 14.8 kBq, iv after 360 mins; format: ADME, organism-based; conditions: in vivo, 6 h; outline: as §1
Pancreas = assay: Biodistribution in ddY mouse pancreas assessed per gram of tissue at 14.8 kBq, iv after 5 mins; format: ADME, organism-based; conditions: in vivo; outline: as §2
Liver [16] = assay: Biodistribution in ddY mouse liver assessed per gram of tissue at 14.8 kBq, iv after 5 mins; format: ADME, organism-based; conditions: in vivo; outline: as §1
Liver [17] = assay: Biodistribution in ddY mouse liver assessed per gram of tissue at 148 kBq, iv after 180 mins in presence of 200 mg/kg, iv of probenecid administered 30 mins before compound challenge (reference value: 19.13 +/- 2.09 %); conditions: in vivo, 3 h
Kidney [18] = assay: Biodistribution in ddY mouse kidney assessed per gram of tissue at 14.8 kBq, iv after 0.5 mins; format: ADME, organism-based; conditions: in vivo; outline: as §1
Kidney [19] = assay: Biodistribution in ddY mouse kidney assessed per gram of tissue at 148 kBq, iv after 180 mins in presence of 200 mg/kg, iv of probenecid administered 30 mins before compound challenge (reference value: 6.29 +/- 1.47 %); conditions: in vivo, 3 h
Stomach [20] = assay: Biodistribution in ddY mouse stomach assessed per gram of tissue at 14.8 kBq, iv after 60 mins; format: ADME, organism-based; conditions: in vivo, 1 h; outline: as §2
Liver [21] = assay: Biodistribution in ddY mouse liver assessed per gram of tissue at 14.8 kBq, iv after 360 mins; format: ADME, organism-based; conditions: in vivo, 6 h; outline: as §1
Lung [22] = assay: Biodistribution in ddY mouse lung assessed per gram of tissue at 14.8 kBq, iv after 30 mins; format: ADME, organism-based; conditions: in vivo, 0.5 h; outline: as §2
Intestine [23] = assay: Biodistribution in ddY mouse intestine assessed per gram of tissue at 14.8 kBq, iv after 60 mins; format: ADME, organism-based; conditions: in vivo, 1 h; outline: as §1
Intestine [24] = assay: Biodistribution in ddY mouse intestine assessed per gram of tissue at 14.8 kBq, iv after 0.5 mins; format: ADME, organism-based; conditions: in vivo; outline: as §1
Kidney [25] = assay: Biodistribution in ddY mouse kidney assessed per gram of tissue at 148 kBq, iv after 180 mins in presence of 50 mg/kg, iv of cyclosporin A administered 30 mins before compound challenge (reference value: 4.49 +/- 1.34 %); format: ADME, organism-based; design: dose 50 mg/kg, route intravenous; conditions: in vivo, 3 h
Spleen [26] = assay: Biodistribution in ddY mouse spleen assessed per gram of tissue at 14.8 kBq, iv after 30 mins; format: ADME, organism-based; conditions: in vivo, 0.5 h; outline: as §2
Blood [27] = assay: Biodistribution in ddY mouse blood assessed per gram of tissue at 148 kBq, iv after 180 mins in presence of 200 mg/kg, iv of probenecid administered 30 mins before compound challenge (reference value: 0.46 +/- 0.07 %); format: ADME, organism-based; design: dose 200 mg/kg, route intravenous; conditions: in vivo, 3 h
Lung [28] = assay: Biodistribution in ddY mouse lung assessed per gram of tissue at 14.8 kBq, iv after 60 mins; format: ADME, organism-based; conditions: in vivo, 1 h; outline: as §2
Brain [29] = assay: Biodistribution in ddY mouse brain assessed per gram of tissue at 14.8 kBq, iv after 0.5 mins; format: ADME, organism-based; conditions: in vivo; outline: as §1
Stomach [30] = assay: Biodistribution in ddY mouse stomach assessed per gram of tissue at 14.8 kBq, iv after 360 mins; format: ADME, organism-based; conditions: in vivo, 6 h; outline: as §2
Brain [31] = assay: Biodistribution in ddY mouse brain assessed per gram of tissue at 14.8 kBq, iv after 60 mins; format: ADME, organism-based; conditions: in vivo, 1 h; outline: as §1
Brain [32] = assay: Biodistribution in ddY mouse brain assessed per gram of tissue at 148 kBq, iv after 180 mins in presence of 50 mg/kg, iv of cyclosporin A administered 30 mins before compound challenge (reference value: 0.50 +/- 0.04 %); format: ADME, organism-based; design: dose 50 mg/kg, route intravenous; conditions: in vivo, 3 h
Lung [33] = assay: Biodistribution in ddY mouse lung assessed per gram of tissue at 14.8 kBq, iv after 0.5 mins; format: ADME, organism-based; conditions: in vivo; outline: as §2
Heart [34] = assay: Biodistribution in ddY mouse heart assessed per gram of tissue at 14.8 kBq, iv after 60 mins; format: ADME, organism-based; conditions: in vivo, 1 h; outline: as §1
Heart [35] = assay: Biodistribution in ddY mouse heart assessed per gram of tissue at 14.8 kBq, iv after 5 mins; format: ADME, organism-based; conditions: in vivo; outline: as §1
Intestine [36] = assay: Biodistribution in ddY mouse intestine assessed per gram of tissue at 14.8 kBq, iv after 180 mins; format: ADME, organism-based; conditions: in vivo, 3 h; outline: as §1
Liver [37] = assay: Biodistribution in ddY mouse liver assessed per gram of tissue at 14.8 kBq, iv after 0.5 mins; format: ADME, organism-based; conditions: in vivo; outline: as §1
Spleen [38] = assay: Biodistribution in ddY mouse spleen assessed per gram of tissue at 14.8 kBq, iv after 5 mins; format: ADME, organism-based; conditions: in vivo; outline: as §2
Blood [39] = assay: Biodistribution in ddY mouse blood assessed per gram of tissue at 14.8 kBq, iv after 180 mins; format: ADME, organism-based; conditions: in vivo, 3 h; outline: as §1
Intestine [40] = assay: Biodistribution in ddY mouse intestine assessed per gram of tissue at 14.8 kBq, iv after 30 mins; format: ADME, organism-based; conditions: in vivo, 0.5 h; outline: as §1
Intestine [41] = assay: Biodistribution in ddY mouse intestine assessed per gram of tissue at 14.8 kBq, iv after 360 mins; format: ADME, organism-based; conditions: in vivo, 6 h; outline: as §1

Drug uptake (Heart [1]): 1.58 % ID/g
Drug uptake (Heart [2]): 1.47 % ID/g
Drug uptake (Lung [3]): 3.44 % ID/g
Drug uptake (Liver [4]): 32.22 % ID/g
Drug uptake (Heart [5]): 2.31 % ID/g
Drug uptake (Liver [6]): 15.2 % ID/g
Drug uptake (Spleen [7]): 4.25 % ID/g
Drug uptake (Liver [8]): 30.5 % ID/g
Drug uptake (Lung [9]): 4.75 % ID/g
Drug uptake (Brain [10]): 0.44 % ID/g
Drug uptake (Stomach [11]): 2.51 % ID/g
Drug uptake (Stomach [12]): 2.54 % ID/g
Drug uptake (Kidney [13]): 7.74 % ID/g
Drug uptake (Blood [14]): 0.52 % ID/g
Drug uptake (Brain [15]): 0.55 % ID/g
Drug uptake (Pancreas): 5.74 % ID/g
Drug uptake (Liver [16]): 25.03 % ID/g
Drug uptake (Liver [17]): 20 % ID/g
Drug uptake (Kidney [18]): 5.35 % ID/g
Drug uptake (Kidney [19]): 4.2 % ID/g
Drug uptake (Stomach [20]): 2.16 % ID/g
Drug uptake (Liver [21]): 30.16 % ID/g
Drug uptake (Lung [22]): 8.16 % ID/g
Drug uptake (Intestine [23]): 2.35 % ID/g
Drug uptake (Intestine [24]): 4.02 % ID/g
Drug uptake (Kidney [25]): 4.8 % ID/g
Drug uptake (Spleen [26]): 5.91 % ID/g
Drug uptake (Blood [27]): 0.41 % ID/g
Drug uptake (Lung [28]): 7.54 % ID/g
Drug uptake (Brain [29]): 0.21 % ID/g
Drug uptake (Stomach [30]): 2.17 % ID/g
Drug uptake (Brain [31]): 0.48 % ID/g
Drug uptake (Brain [32]): 0.66 % ID/g
Drug uptake (Lung [33]): 6.6 % ID/g
Drug uptake (Heart [34]): 1.87 % ID/g
Drug uptake (Heart [35]): 5.39 % ID/g
Drug uptake (Intestine [36]): 4.55 % ID/g
Drug uptake (Liver [37]): 14.68 % ID/g
Drug uptake (Spleen [38]): 5.66 % ID/g
Drug uptake (Blood [39]): 0.3 % ID/g
Drug uptake (Intestine [40]): 2.39 % ID/g
Drug uptake (Intestine [41]): 5.89 % ID/g
Structure (SMILES): Oc1ccc2nc(CN3CCC(Cc4ccc([125I])cc4)CC3)[nH]c2c1
